Measured values taken from ChEMBL document CHEMBL1130344, “Discovery of TBC11251, a potent, long acting, orally active endothelin receptor-A selective antagonist” (J Med Chem, 1997).
Active and inactive are the calls of the source. No cut-off for these calls is given here.

Key:
Endothelin-1 receptor [1] = biological target: T1, Endothelin-1 receptor (Homo sapiens, UniProt P25101); experiment: In vitro inhibition of endothelin binding to human Endothelin A receptor using [125I]-labeled ET-1 competition assay
T1 sequence (P25101 whole entry): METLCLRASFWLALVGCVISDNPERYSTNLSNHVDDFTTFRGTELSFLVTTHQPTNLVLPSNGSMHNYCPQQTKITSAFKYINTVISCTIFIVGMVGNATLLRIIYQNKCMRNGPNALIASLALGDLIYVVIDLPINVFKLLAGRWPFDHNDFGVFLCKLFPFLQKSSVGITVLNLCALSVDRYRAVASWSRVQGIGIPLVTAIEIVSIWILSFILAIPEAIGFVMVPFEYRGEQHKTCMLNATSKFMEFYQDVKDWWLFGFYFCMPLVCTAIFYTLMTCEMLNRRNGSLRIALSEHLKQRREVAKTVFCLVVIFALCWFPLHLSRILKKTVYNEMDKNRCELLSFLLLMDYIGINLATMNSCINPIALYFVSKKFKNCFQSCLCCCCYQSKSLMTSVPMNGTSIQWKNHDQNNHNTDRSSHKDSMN
How it was run: (§1)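 Membranes in 30 mM HEPES pH 7.4 with 150 mM NaCl, 5 mM MgCl2 and 0.05% bacitracin: […] for ET_B (ET_B from COS 7 cells transfected with human ET_B DNA). Competition against 4 pM [125I]ET-1, 0.25% DMSO final, in triplicate, for 16–18 h at 24 °C. Nonspecific binding with 100 nM ET-1. Bound radioactivity gamma-counted after centrifugation.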

[2] = biological target: T2, Endothelin receptor type B (Homo sapiens, UniProt P24530); experiment: In vitro inhibition of endothelin binding to human Endothelin B receptor using [125I]-labeled ET-1 competition assay; how it was run: as §1
T2 sequence (P24530 whole entry): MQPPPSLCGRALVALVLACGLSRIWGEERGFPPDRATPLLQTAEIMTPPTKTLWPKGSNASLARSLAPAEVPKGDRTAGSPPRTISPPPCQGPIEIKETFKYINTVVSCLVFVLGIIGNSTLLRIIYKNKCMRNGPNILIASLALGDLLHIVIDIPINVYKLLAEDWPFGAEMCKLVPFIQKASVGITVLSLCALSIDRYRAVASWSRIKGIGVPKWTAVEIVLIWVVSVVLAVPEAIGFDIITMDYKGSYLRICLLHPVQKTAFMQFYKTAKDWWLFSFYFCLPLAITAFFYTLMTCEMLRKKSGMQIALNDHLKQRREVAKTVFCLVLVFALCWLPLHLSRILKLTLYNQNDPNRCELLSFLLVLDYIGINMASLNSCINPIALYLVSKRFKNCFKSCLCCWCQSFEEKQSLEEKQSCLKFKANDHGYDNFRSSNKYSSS

[3] = Phosphoinositol hydrolysis in TE671 or transfected cos 7 cells; format: functional, cell-based; details: read-out: pA2 (converted)
How it was run: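 TE 671 or transfected COS 7 cells were grown to confluence, then labelled for 16 h with [3H]myoinositol in inositol-free RPMI with 10% inositol-free FCS at 37 °C, 6% CO2. They were preincubated 10 min in LiCl-containing HEPES buffer pH 7.4 ± test compound, then given ET-1 at varying concentrations for 45 min. Inositol phosphates were extracted with ice-cold methanol (Berridge method), and well protein was measured by BCA.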

Rattus norvegicus [4] = experiment: The compound was tested in vivo for percent inhibition in ET-1 challenge in rats at 60 mg/kg; format: functional
How it was run: (§2)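 Male Sprague–Dawley rats (250–350 g) were cannulated (femoral artery/vein) under methohexital, then restrained conscious with 60 min recovery. Autonomic blockade used iv atropine methyl nitrate 3 mg/kg plus propranolol 2 mg/kg. Vehicle was 1 M Tris base or sodium bicarbonate.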

[5] = Serum half life in rat; format: ADME, organism-based
How it was run: (§3)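 Rats (48 h post-surgery recovery) received 20–50 mg/kg at 1 mL/kg iv or 10 mL/kg po. Serial caudal-vein blood samples were taken over 24 h, and plasma was stored at -20 °C until assay. Bioavailability came from comparing dose and AUC.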

[6] = Oral bioavailability in rat; format: ADME, organism-based; details: in vivo; how it was run: as §3
Rattus norvegicus [7] = experiment: The compound was tested in vivo for percent inhibition in ET-1 challenge in rats at 15 mg/kg; format: functional; how it was run: as §2
Rattus norvegicus [8] = experiment: The compound was tested in vivo for percent inhibition in ET-1 challenge in rats at 15 mg/kg; not active; format: functional, organism-based; set-up: dose 15 mg/kg; how it was run: as §2
[9] = Oral bioavailability in dog; format: ADME, organism-based, Canis lupus familiaris; details: in vivo
How it was run: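 Dogs (7 days post-surgery recovery) were dosed iv at 1 mL/kg via the right saphenous vein, or by oral gavage at 2 mL/kg plus an aqueous flush after overnight fasting. Routes were crossed over 7 days later. Plasma levels were followed over 24 h, and bioavailability came from comparing dose and AUC.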

Rattus norvegicus [10] = experiment: In vivo efficacy in acute hypoxia induced pulmonary hypertension in rats following intravenous administration; format: functional, organism-based
Rattus norvegicus [11] = experiment: In vivo efficacy in acute hypoxia induced pulmonary hypertension in rats following oral administration; format: functional, organism-based
Endothelin-1 receptor [12] = biological target: T1, Endothelin-1 receptor; experiment: Binding affinity against human Endothelin A receptor
[13] = The serum half life of the compound; format: ADME, cell-free

| SMILES | IC50 (Endothelin-1 receptor [1]) | IC50 [2] | other results |
| --- | --- | --- | --- |
| Cc1noc(NS(=O)(=O)c2ccsc2C(=O)N2CCN(Cc3ccc4c(c3)OCO4)CC2)c1Cl | 19600 nM |  |  |
| Cc1cc2c(cc1CC(=O)c1sccc1S(=O)(=O)Nc1noc(C)c1Cl)OCO2 |  | 3900 nM | Kb [3]: 3.39 nM |
| COc1cccc(CC(=O)c2sccc2S(=O)(=O)Nc2onc(C)c2Cl)c1 | 30 nM | 19100 nM |  |
| Cc1ccc(NC(=O)c2sccc2S(=O)(=O)Nc2onc(C)c2Cl)cc1 |  |  | inhibition (Rattus norvegicus [8]): inactive; half-life [5]: < 0.5 h; bioavailability [6]: 0% |
| Cc1noc(NS(=O)(=O)c2ccsc2/C(Cc2ccc3c(c2)OCO3)=N\O)c1Cl | 1100 nM | 4200 nM |  |
| Cc1noc(NS(=O)(=O)c2ccsc2C(=O)Nc2ccc3c(c2)OCO3)c1Br |  |  | inhibition (Rattus norvegicus [8]): inactive; half-life [5]: < 0.5 h; bioavailability [6]: 0% |
| Cc1noc(NS(=O)(=O)c2ccsc2C(=O)c2ccc3c(c2)OCO3)c1Br | 2000 nM | 15400 nM |  |
| Cc1noc(NS(=O)(=O)c2ccsc2C(O)Cc2ccc3c(c2)OCO3)c1Cl (stereo not given) | 56 nM | 15700 nM |  |
| Cc1noc(NS(=O)(=O)c2ccsc2C(=O)Cc2ccc3c(c2)OCO3)c1C |  | 27200 nM |  |
| Cc1noc(NS(=O)(=O)c2ccsc2C2(Cc3ccc4c(c3)OCO4)OCCO2)c1Cl | 123 nM | 2100 nM |  |
| COc1cc(C#N)c(NC(=O)c2sccc2S(=O)(=O)Nc2onc(C)c2Cl)cc1OC |  |  | half-life [5]: < 0.15 h; bioavailability [6]: 2%; inhibition in vivo at 15 mg/kg (Rattus norvegicus [7]): 50% |
| Cc1noc(NS(=O)(=O)c2ccsc2C(Cc2ccc3c(c2)OCO3)N(C)C)c1Cl (stereo not given) | 21000 nM | > 100000 nM |  |
| Cc1ccc(CC(=O)c2sccc2S(=O)(=O)Nc2onc(C)c2C)cc1 | 27 nM | 29200 nM |  |
| Cc1noc(NS(=O)(=O)c2ccsc2C(=O)NC(=O)c2ccc3c(c2)OCO3)c1Br | 887 nM | 37200 nM |  |
| Cc1noc(NS(=O)(=O)c2ccsc2C(C)(O)Cc2ccc3c(c2)OCO3)c1Cl (stereo not given) | 22200 nM | > 100000 nM |  |
| CC#N.Cc1noc(NS(=O)(=O)c2ccsc2C(=O)Cc2cc3c(cc2C#N)OCO3)c1Cl | 1.3 nM | 723 nM | Kb [3]: 10 nM; inhibition in vivo at 15 mg/kg (Rattus norvegicus [7]): 52% |
| Cc1cc2c(cc1CC(=O)c1sccc1S(=O)(=O)Nc1onc(C)c1C)OCO2 |  |  | half-life [5]: 7 h; bioavailability [6]: 100%; inhibition in vivo at 15 mg/kg (Rattus norvegicus [7]): 33% |
| COc1ccc(NC(=O)c2sccc2S(=O)(=O)Nc2onc(C)c2Cl)c(C)c1 |  |  | half-life [13]: < 9 min; inhibition in vivo at 15 mg/kg (Rattus norvegicus [7]): 33% |

Further compounds by falling IC50 (Endothelin-1 receptor [1]), results first:

| IC50 (Endothelin-1 receptor [1]) | IC50 [2] | SMILES | other results |
| --- | --- | --- | --- |
| 20 nM |  | Cc1ccc(CC(=O)c2sccc2S(=O)(=O)Nc2onc(C)c2Br)cc1 |  |
| 18 nM | 7000 nM | Cc1noc(NS(=O)(=O)c2ccsc2C(=O)Cc2ccc3c(c2)OCO3)c1Cl | inhibition in vivo at 60 mg/kg (Rattus norvegicus [4]): 41%; Kb [3]: 178 nM; half-life [5]: 1.5 h; bioavailability [6]: 30% |
| 14 nM |  | Cc1noc(NS(=O)(=O)c2ccsc2C(=O)Cc2ccc3c(c2)OCO3)c1Br |  |
| 10 nM | 32600 nM | CC(=O)c1c(NC(=O)c2sccc2S(=O)(=O)Nc2onc(C)c2Cl)ccc2c1OCO2 | half-life [5]: 2.5 h; bioavailability [6]: 27%; inhibition in vivo at 15 mg/kg (Rattus norvegicus [7]): 18% |
| 7.2 nM |  | Cc1ccc(C)c(CC(=O)c2sccc2S(=O)(=O)Nc2onc(C)c2Cl)c1 |  |
| 3.4 nM | 40400 nM | Cc1noc(NS(=O)(=O)c2ccsc2C(=O)Nc2ccc3c(c2C#N)OCO3)c1Cl | half-life [5]: 2.5 h; bioavailability [6]: 8%; inhibition in vivo at 15 mg/kg (Rattus norvegicus [7]): 8% |
| 3 nM | 355000 nM | Cc1noc(NS(=O)(=O)c2ccsc2C(=O)Nc2ccc3c(c2C)OCO3)c1Cl | inhibition in vivo at 15 mg/kg (Rattus norvegicus [7]): 14% |
| 1.4 nM | 9800 nM | Cc1cc2c(cc1CC(=O)c1sccc1S(=O)(=O)Nc1onc(C)c1Cl)OCO2 [SITAXENTAN] | bioavailability [9]: 90%; Kb [3]: 10 nM; EC50 (Rattus norvegicus [10]): 0.5 mg/kg; half-life [5]: 6.7 h; bioavailability [6]: 60%; EC50 (Rattus norvegicus [11]): 1 mg/kg; inhibition in vivo at 15 mg/kg (Rattus norvegicus [7]): 41%; Ki (Endothelin-1 receptor [12]): 0.43 nM |
| 0.97 nM |  | Cc1ccc(CC(=O)c2sccc2S(=O)(=O)Nc2onc(C)c2Cl)c(C)c1 |  |
| 0.76 nM | 3500 nM | Cc1ccc(CC(=O)c2sccc2S(=O)(=O)Nc2onc(C)c2Br)c(C)c1 |  |
